Assay results taken from ChEMBL document CHEMBL1154198, “Chemical genetics of Plasmodium falciparum” (Nature, 2010).

How the values were obtained:
Plasmodium falciparum [1] = experiment: ST_JUDE: Cytotoxicity against Plasmodium falciparum Dd2; assay type: functional, organism-based
Trypanosoma brucei = experiment: ST_JUDE: Cytotoxicity using luciferase to measure ATP as an indicator of the viability of Trypanosoma brucei; assay type: functional, organism-based
Plasmodium falciparum [2] = experiment: ST_JUDE: Cytotoxicity against Plasmodium falciparum W2; assay type: functional, organism-based
[3] = ST_JUDE: Cytotoxicity using luciferase to measure ATP as an indicator of the viability of human foreskin fibroblast cells (BJ); assay type: toxicity, cell-based
Plasmodium falciparum [4] = experiment: ST_JUDE: Cytotoxicity against Plasmodium falciparum SB-A6; assay type: functional, organism-based
Plasmodium falciparum [5] = experiment: ST_JUDE: Cytotoxicity against Plasmodium falciparum V1/S; assay type: functional, organism-based
Plasmodium falciparum [6] = experiment: ST_JUDE: Cytotoxicity against Plasmodium falciparum D10 transfected with yeast DHOD; assay type: functional, organism-based
Leishmania major = experiment: ST_JUDE: Cytotoxicity using Alamar Blue to measure viability of Leishmania major; assay type: functional, organism-based
How it was run: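 L. major promastigotes; drug susceptibility read with Alamar Blue.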

[7] = ST_JUDE: Cytotoxicity using luciferase to measure ATP as an indicator of the viability of human Burkitt''s lymphoma lymphoblast cells (Raji); assay type: toxicity, cell-based
[8] = ST_JUDE: Cytotoxicity using luciferase to measure ATP as an indicator of the viability of human epithelial embryonic kidney cells (HEK293); assay type: toxicity, cell-based
Plasmodium falciparum [9] = experiment: ST_JUDE: Cytotoxicity against Plasmodium falciparum 3D7; assay type: functional, organism-based
How it was run: (§1)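 Asexual P. falciparum grown in human erythrocytes, exposed to compounds for 72 h, and growth read as the DNA quantity in treated versus control cultures. Dose-response run at 12 concentrations from 10 μM to 5 nM.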

[10] = ST_JUDE: Cytotoxicity using luciferase to measure ATP as an indicator of the viability of human epithelial hepatocellular carcinoma cells (HepG2); assay type: toxicity, cell-based
Plasmodium falciparum [11] = experiment: ST_JUDE: Cytotoxicity against Plasmodium falciparum K1; assay type: functional, organism-based; how it was run: as §1
Plasmodium falciparum [12] = experiment: ST_JUDE: Plasmodium falciparum 3D7 EC50 (uM) as measured by SYBR green dye; assay type: functional, organism-based
Plasmodium falciparum [13] = experiment: ST_JUDE: Plasmodium falciparum K1 EC50 (uM) as measured by SYBR green dye; assay type: functional, organism-based
Toxoplasma gondii = experiment: ST_JUDE: Growth inhibition of to Toxoplasma gondii, in human U-2OS cells, as measured by luciferase.; assay type: functional, organism-based; conditions: RH, U2OS
How it was run: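 T. gondii parasites engineered to express luciferase; drug sensitivity read by luminescence.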

`CCCO/C(O)=C1\C(C)=NC2=C(C(=O)CC(c3ccc(OC)c(OC)c3)C2)C1c1cccc(Cl)c1` (stereo not drawn) showed an EC50 (Plasmodium falciparum [1]) of 1020 nM, an EC50 (Trypanosoma brucei) of 5150 nM and an EC50 (Plasmodium falciparum [2]) of 586 nM. For the same molecule, the EC50 [3] was greater than 37700 nM, the EC50 (Plasmodium falciparum [4]) was 199 nM and the EC50 (Plasmodium falciparum [5]) was 518 nM. The EC50 (Plasmodium falciparum [6]) was 330 nM, the EC50 (Leishmania major) was greater than 16200 nM and the EC50 [7] was greater than 37700 nM. For the same molecule, the EC50 [8] was greater than 37700 nM, the EC50 (Plasmodium falciparum [9]) was 732 nM and the EC50 [10] was greater than 37700 nM. For the same molecule, the EC50 (Plasmodium falciparum [11]) was 426 nM, the EC50 (Plasmodium falciparum [12]) was 536 nM and the EC50 (Plasmodium falciparum [13]) was 188 nM. For the same molecule, the EC50 (Toxoplasma gondii) was greater than 20700 nM.
`C/C=C/c1n(C)c2ccccc2[n+]1C` showed an EC50 (Plasmodium falciparum [1]) of 1630 nM, an EC50 (Trypanosoma brucei) greater than 38600 nM and an EC50 (Plasmodium falciparum [2]) of 1900 nM. For the same molecule, the EC50 [3] was greater than 40200 nM, the EC50 (Plasmodium falciparum [4]) was 1070 nM and the EC50 (Plasmodium falciparum [5]) was 1390 nM. It also gave an EC50 (Plasmodium falciparum [6]) of 701 nM, an EC50 (Leishmania major) greater than 17200 nM and an EC50 [7] greater than 40200 nM. For the same molecule, the EC50 [8] was greater than 40200 nM, the EC50 (Plasmodium falciparum [9]) was 916 nM and the EC50 [10] was greater than 40200 nM. It also gave an EC50 (Plasmodium falciparum [11]) of 993 nM, an EC50 (Plasmodium falciparum [12]) of 1500 nM and an EC50 (Plasmodium falciparum [13]) of 1380 nM. The EC50 (Toxoplasma gondii) was greater than 22000 nM.
For `CN1C(=O)/C(=C\c2ccccc2Cl)Sc2ccc(C(=O)NC3CCN(Cc4ccccc4)CC3)cc21`, the EC50 (Plasmodium falciparum [1]) was 1150 nM, the EC50 (Trypanosoma brucei) was 3470 nM and the EC50 (Plasmodium falciparum [2]) was greater than 10900 nM. It also gave an EC50 [3] greater than 42500 nM, an EC50 (Plasmodium falciparum [4]) of 717 nM and an EC50 (Plasmodium falciparum [5]) of 3970 nM. It also gave an EC50 (Plasmodium falciparum [6]) of 1090 nM, an EC50 (Leishmania major) greater than 18200 nM and an EC50 [7] greater than 42500 nM. The EC50 [8] was greater than 42500 nM, the EC50 (Plasmodium falciparum [9]) was 1740 nM and the EC50 [10] was 17900 nM. For the same molecule, the EC50 (Plasmodium falciparum [11]) was 2910 nM, the EC50 (Plasmodium falciparum [12]) was 276 nM and the EC50 (Plasmodium falciparum [13]) was 254 nM. It also gave an EC50 (Toxoplasma gondii) greater than 23300 nM.
